Only some compounds are listed: those with a hit (about 4.9% of all), similar ones and a draw of the others.
STAT1 activator: STAT1 signaling activation | 200,000 compounds, 2.6% hits | activation (% of control), % at 5.5 µM | AID 932 | NIH 3T3 STAT1-luciferase reporter, IFN-gamma, luminescence; 100% = IFN-gamma alone, no compound;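 active means activation above the screen-wide mean activation plus 3 SD, cut at about 130% in these data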;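 further: raw ratio to IFN-gamma control signal so 100% means no change and 0% no light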
FLuc inh counter: inhibits firefly luciferase, flagging false hits in luciferase inhibition screens | 200,000 compounds, 1.5% hits | inhibition, % at 10 µM | ATPLite firefly luciferase biochemical luminescence, 10 min | P08659;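 active means inhibition above about 50% when tested at 10 µM, limit read from the data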
Target sequence (P08659 whole entry, looked up): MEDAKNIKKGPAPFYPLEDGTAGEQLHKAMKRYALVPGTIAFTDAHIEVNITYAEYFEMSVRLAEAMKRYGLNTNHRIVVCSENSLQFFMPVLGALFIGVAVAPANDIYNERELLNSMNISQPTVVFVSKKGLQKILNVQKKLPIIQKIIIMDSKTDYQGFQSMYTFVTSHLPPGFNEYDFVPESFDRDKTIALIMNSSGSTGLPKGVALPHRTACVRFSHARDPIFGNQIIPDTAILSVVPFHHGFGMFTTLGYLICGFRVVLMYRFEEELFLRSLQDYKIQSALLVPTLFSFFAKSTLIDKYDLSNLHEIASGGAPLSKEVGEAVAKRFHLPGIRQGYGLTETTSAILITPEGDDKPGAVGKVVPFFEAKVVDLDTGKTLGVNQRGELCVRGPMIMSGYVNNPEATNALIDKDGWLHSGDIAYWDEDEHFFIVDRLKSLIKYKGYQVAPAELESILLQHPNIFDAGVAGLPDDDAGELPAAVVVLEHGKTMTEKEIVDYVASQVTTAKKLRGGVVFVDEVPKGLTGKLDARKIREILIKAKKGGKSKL
STAT3 blocker: STAT3 signaling inhibition. inhibition, % at 5.5 µM. U3A cells, IL-6 STAT3-luciferase reporter, luminescence; host cell line lacks STAT1. AID 862. 190,000 compounds, 0.89% hits;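 active means inhibition above the mean inhibition across all screened compounds plus 3 SD, cut at about 44% in these data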;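 further: 0% = DMSO only wells and 100% = 100 µM nifuroxazide control wells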
STAT3 activator: increases IL-6 driven STAT3 reporter signal | 190,000 compounds, 0.91% hits | activation (% of control), % at 5.6 µM | U3A cells, IL-6 STAT3-luciferase reporter, luminescence; 100% = signal with IL-6 EC80 alone;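 active means activation above the screen-wide mean of compound activation plus 3 SD, cut at about 130% in these data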;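 further: 0% = background luminescence of wells with medium and substrate only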
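Material: human U3A cells carrying STAT3-luciferase construct. Measured by: reporter luminescence signal. Timing: compound 1 h, then IL-6 6 h at 37 °C.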
FLuc stim CS: affects firefly luciferase, flagging false hits in luciferase stimulation screens; activation factor at 10 µM; ATPlite luciferase biochemical, luminescence, 10 min; 0 = ATP-free wells, 1 = DMSO control; 200,000 tested, under 10 active; P08659; AID 1027;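 active means luciferase activation factor, scaled between plate controls, of at least 2 with compound at 10 µM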
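Material: Luciferase/luciferin reagent mix; Doses: test compounds dosed from 2 mM stocks in 100% DMSO; Schedule: 10 min incubation after luciferase reagent addition, room temperature; Measured by: luminescence from luciferase reaction; Read-out: luminescence gain marking luciferase activators.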
STAT1 blocker: STAT1 signaling inhibition; NIH 3T3 STAT1-luciferase reporter, IFN-gamma, luminescence; inhibition, % at 5.5 µM; 200,000 compounds, 0.35% hits; AID 920;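 active means inhibition above a set limit, the mean inhibition across all tested compounds plus 3 SD, cut at about 34% in these data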;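 further: 0% = IFN-gamma with DMSO and 100% = IFN-gamma with 300 µM nifuroxazide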
Starred values were filed as active, the others as inactive.

SMILES	STAT1 activator	FLuc inh counter	STAT3 blocker	STAT3 activator	FLuc stim CS	STAT1 blocker
CC[n+]1c(/C=C/c2c[nH]c3ccccc23)ccc2cc(C)ccc21	45	16	59*	51	0.8	58*
C=CCn1cc(C(C)=O)c(=O)[nH]c1=O	88	-6	4	97	1.1	14
Cc1ccc(C(=O)/C=C2\NCCNC2=O)cc1	131*	67*	11	93	0.3	-33
CC(C)N1CSC(=S)N(Cc2ccccc2)C1	99	-3	2	104	1	-1
O=C(NC(=S)Nc1ccc(Cl)cn1)c1cccs1	194*	68*	-48	151*	0.3	-105
Cc1cccc(OCCCC(=O)Nc2ccc(N(C)C)cc2)c1	145*	3	-18	118	1	-51
O=[N+]([O-])c1ccc(-c2ccc(S(=O)(=O)NCCN3CCCC3)cc2)cc1	74	-4	39	70	1	27
CN1/C(=C/C(=O)c2cccs2)Sc2ccccc21	140*	77*	-70	163*	0.2	-44
Cc1nn(CC(=O)OCC(=O)NC(C)c2ccccc2)c(C)c1[N+](=O)[O-] (stereo not drawn)	96	-3	3	102	1	2
COC(=O)C(Sc1nc(C)cc(C)c1C#N)c1ccccc1 (stereo not drawn)	99	-8	17	94	1.1	1
Cc1ccc(-c2nc(-c3cccnc3)no2)cc1	122	66*	29	78	0.3	-24
CCCC(=O)Nc1ccc(C(=O)Nc2cccc(OC)c2)cc1	106	8	-3	107	0.9	-6
O=C(COc1c(Cl)cc(Cl)cc1Cl)c1ccc(Cl)cc1	97	-1	1	97	1	4
Cn1nc(-c2ccc(Cl)cc2)nc2c(=O)n(C)c(=O)nc1-2	21	14	74*	43	0.9	88*
CCOc1ccc2nc(NC(=O)CSc3ccccc3)sc2c1	102	-3	6	98	1	-2
c1ccc(-c2csc(NNC3=NCCCCC3)n2)cc1	132*	-4	-5	111	1	-35
CCOC(=O)C1(Cc2ccccc2)CCN(Cc2cn[nH]c2-c2ccccc2)CC1	88	-5	-2	104	1	12
CC(=O)NCc1ccc(-c2nc3ccccc3s2)cc1	136*	64*	24	83	0.4	-44
CCCCCCCCCCn1c2c(c(=N)c3c1CCC3)CCC2	77	-6	78*	38	1.1	25
COc1ccccc1CNC(=O)CSc1ccsc1[N+](=O)[O-]	137*	-1	-9	109	1	-41
Nc1nn(-c2cccc(F)n2)cc1-c1ccccc1	115	64*	42	66	0.4	-16
COC(=O)CN1C(=O)S/C(=C/c2cc(C)n(C)c2C)C1=O	130*	48	10	93	0.5	-33
Cc1ccc(S(=O)(=O)NCCc2ccncc2)cc1	93	-7	0	102	1.1	7
Cn1c(N)c(C(=O)COC(=O)CC2CC3CCC2C3)c(=O)n(C)c1=O (stereo not drawn)	95	-3	12	96	1	5
CC(C)Cn1c(N)c(C(=O)CSc2nc3ccccc3c(=O)n2CCCN2CCOCC2)c(=O)n(C)c1=O	92	-8	6	101	1.1	7
c1coc(-c2nnc(-c3ccc4c(c3)OCO4)o2)c1	133*	38	24	82	0.6	-36
C/C(=N\Nc1ccc(F)cc1F)c1ccc(N2CCOCC2)cc1	114	5	-30	133*	1	-15
O=C(NC1CCCc2ccccc21)c1cn2ccccc2n1 (stereo not drawn)	93	0	-1	106	1	9
O=C1CCCC/C1=C\Nc1ccccc1C(=O)O	99	-10	-6	110	1.1	1
Cc1ccc(NC(=O)N2CCc3ccccc3C2)cc1	148*	18	-25	122	0.8	-57

Compound activity: PubChem, several laboratories
